Ends that are not written are not given here. * marks the point of attachment. FITC = O=C1OC2(c3ccc(O)cc3Oc3cc(O)ccc32)c2ccc(NC(=S)*)cc21
Tests used:
human SCLC cell lines [1] = test: MTT cell viability / short-term proliferation, human SCLC lines; type: cell-based
[2] = test system: human NSCLC (lung adenocarcinoma) cell lines; test: MTT cell viability / short-term proliferation, human NSCLC lines; type: cell-based; conditions: for growth of NSCLC cells under BRD/HAT inhibitors: MTT
EP300 = test: Anti-FLAG immunoprecipitation/immunoblot for EP300 in H524 cell extracts; type: cell-based, human; conditions: FLAG-tagged M/M, IP relative to input, n = 3
In short: (§1)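 H524 cells express FLAG-tagged M/M fusion peptide from a doxycycline-inducible promoter. Cells are lysed in RIPA (pH 8.0, with protease inhibitors). Lysates are immunoprecipitated with anti-FLAG or control IgG overnight at 4°C, then protein A/G agarose is added for 4 h at 4°C. Eluates are immunoblotted for FLAG, EP300 and CREBBP. IP band intensity is expressed relative to 5% input; n = 3; unpaired t test.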

H209 SCLC cells = test: RNA sequencing, GSEA and KEGG analysis, H209 cells; type: cell-based, human
In short: (§2)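 SCLC cells express M/M or M/M-5A peptide under a doxycycline-inducible promoter. mRNA is oligo(dT)-purified from 500 ng total RNA, and 100-bp single-end reads are sequenced on an Illumina NextSeq2000. Differential expression signatures come from comparing TPM between experimental and control groups. GSEA is run on the signature using Molecular Signatures Database v7.4 gene sets.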

H524 SCLC cells = test: RNA sequencing, GSEA and KEGG analysis, H524 cells; type: cell-based, human; conditions: H524, M/M vs M/M-5A
In short: as §2

CREBBP = test: Anti-FLAG immunoprecipitation/immunoblot for CREBBP in H524 cell extracts; type: cell-based, human; conditions: FLAG-tagged M/M, IP relative to input, n = 3
In short: as §1

[3] = target: purified KIX domain of CREBBP (Mus musculus, UniProt P45481); test: FP assay, direct binding of fluorophore-labeled peptides to CREBBP KIX
Chain of purified KIX domain of CREBBP (P45481 585-672): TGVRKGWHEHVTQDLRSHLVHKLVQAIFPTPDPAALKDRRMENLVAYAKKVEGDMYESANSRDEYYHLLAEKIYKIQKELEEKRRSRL
In short: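 CREBBP KIX domain (87 residues, 585-672) was expressed from pMAL-c5E in E. coli Rosetta (DE3) and purified by affinity then anion-exchange chromatography. FP probes were N-terminally FITC-labelled MYB peptide and rhodamine-labelled MLL peptide, each at 0.5 µM, in 50 mM Hepes (pH 7.5) with 50 mM NaCl. Plates were incubated 30 min in the dark at room temperature, then read for polarization.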

[4] = test system: interaction between CREB1 and the KIX domain of EP300; conditions: cited from earlier work
human SCLC cell lines [5] = test: Soft agar colony formation, human SCLC lines; type: cell-based; conditions: 2 μM in DMSO; H69, H209, H524; n = 3
[6] = test system: human NSCLC (lung adenocarcinoma) cell lines; test: Soft agar colony formation, human NSCLC lines; type: cell-based; conditions: 2 μM in DMSO; H1650 (fig. S8A); n = 3
[7] = test system: interaction between CREB1 and the KIX domain of CREBBP; conditions: cited from earlier work
mouse SCLC cells (RP-1) = test: MTT cell viability, mouse SCLC cells RP-1; type: cell-based; conditions: RP-1, MTT, n = 3
In short: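 Murine SCLC cells derived from Rb1/Trp53-mutant mouse lung tumors are grown in RPMI1640 with 10% bovine growth serum. Cells are seeded at 1×10^4 per well and treated with bromodomain- or HAT-domain-targeting test compounds. Over 0 to 4 or 6 days, MTT (0.5 mg/ml final) is added for 4 h at 37°C and OD is read at 590 nm, minus a vehicle blank. Triplicates; n = 3.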

[8] = target: FITC-labeled MYB peptide (MYB25); test: fluorescence polarisation
[9] = target: rhodamine-labeled MLL peptide (MLL25); test: fluorescence polarisation
A627D EP300 KIX = A627D EP300 KIX (human, UniProt Q09472 565-652, A627D); test: fluorescence polarisation
Chain of A627D EP300 KIX (Q09472 565-652 A627D): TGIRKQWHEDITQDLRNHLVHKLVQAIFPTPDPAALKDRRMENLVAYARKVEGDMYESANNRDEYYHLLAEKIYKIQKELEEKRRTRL

EP300 KIX domain = EP300 KIX domain (human, UniProt Q09472 565-652); test: fluorescence polarisation
Chain of EP300 KIX domain (Q09472 565-652): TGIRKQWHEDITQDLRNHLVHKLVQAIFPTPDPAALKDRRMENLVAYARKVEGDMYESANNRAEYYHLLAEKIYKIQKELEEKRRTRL

H-SDDGNILPSDIMDFVLKNTPSMQALGESGGDEDPEKEKRIKELELLLMSTENELKGQQAL-OH [M/M]
short-term proliferation of SCLC cells (human SCLC cell lines [1]; doxycycline-inducible lentiviral expression of peptide, MTT, n = 3): inhibited the short-term proliferation | growth of lung adenocarcinoma cells, MTT ([2]; doxycycline-inducible lentiviral expression of peptide, n = 3): did not detectably affect the growth of lung adenocarcinoma cell lines | binding to EP300 in cells (EP300): confirmed the binding of M/M to both EP300 and CREBBP | preference EP300 over CREBBP in cells (EP300): bound preferentially to EP300 than to CREBBP | gene set enrichment (GSEA), TF target genes (H209 SCLC cells; H209, M/M vs M/M-5A): significantly enriched in the gene sets related to MYB, ATF4, CREB1, and CREBP1/JUN targets | KEGG pathway small cell lung cancer (H209 SCLC cells; M/M-expressing H209 vs M/M-5A): down-regulated in M/M-expressing H209 cells | gene set enrichment (GSEA), TF target genes (H524 SCLC cells): significantly enriched in the gene sets related to MYB, ATF4, CREB1, and CREBP1/JUN targets | binding to CREBBP in cells (CREBBP): confirmed the binding of M/M to both EP300 and CREBBP

SDDGNILPSDIMDFVLKNTPSMQAL [MLL25]
Kd [3]: 94 ± 11 µM

O=C(Nc1ccc(Cl)cc1)c1cc2ccccc2cc1OP(=O)(O)O [KG-501, 2-naphthol-AS-E-phosphate]
inhibition of CREB1-EP300 KIX interaction [4]: shown to inhibit the interaction between CREB1 and the KIX domains of EP300 and CREBBP | short-term growth of SCLC lines, KG-501 (human SCLC cell lines [1]; in culture): inhibited the short-term growth of SCLC lines in culture | soft agar colony formation of SCLC lines, KG-501 (human SCLC cell lines [5]): inhibited the short-term growth of SCLC lines in culture and colony formation in soft agar | short-term growth of NSCLC lines, KG-501 ([2]; in culture): did not have a significant effect on NSCLC cell lines | soft agar colony formation of NSCLC lines, KG-501 [6]: did not have a significant effect on NSCLC cell lines | inhibition of CREB1-CREBBP KIX interaction [7]: shown to inhibit the interaction between CREB1 and the KIX domains of EP300 and CREBBP

CC1=NN(c2ccc(C(=O)O)cc2)C(=O)/C1=C\c1ccc(-c2cc(C)c(C)cc2[N+](=O)[O-])o1 [C646]
growth of human SCLC cells under BRD/HAT inhibitors (human SCLC cell lines [1]; MTT, n = 3): either insignificant or modest | growth of NSCLC cells under BRD/HAT inhibitors ([2]; n = 3): dose-dependent effects on NSCLC lines | growth of mouse SCLC cells (mouse SCLC cells (RP-1)): did not have any significant effect on the growth

COc1ccc(CCc2nc3cc(-c4c(C)noc4C)ccc3n2C[C@H](C)N2CCOCC2)cc1Cl [SGC-CBP30]
growth of human SCLC cells under BRD/HAT inhibitors (human SCLC cell lines [1]; MTT, n = 3): either insignificant or modest | growth of NSCLC cells under BRD/HAT inhibitors ([2]; n = 3): dose-dependent effects on NSCLC lines | growth of mouse SCLC cells (mouse SCLC cells (RP-1)): did not have any significant effect on the growth

CREBBP KIX domain (from UniProt Q92793 585-672) (domain or fragment)
Kd [8]: 22 µM | Kd [9]: 94 µM

D647A CREBBP KIX domain (from UniProt Q92793 585-672) (domain or fragment)
Kd [8]: 6.7 µM

CCC(=O)N1CCOc2c(cc(-c3ccc(OC)c(OC)c3)cc2OC[C@H]2CCCN(C)C2)C1 [I-CBP112]
growth of human SCLC cells under BRD/HAT inhibitors (human SCLC cell lines [1]; MTT, n = 3): either insignificant or modest | growth of NSCLC cells under BRD/HAT inhibitors ([2]; n = 3): dose-dependent effects on NSCLC lines | growth of mouse SCLC cells (mouse SCLC cells (RP-1)): did not have any significant effect on the growth

B1: FITC-labeled MYB peptide (MYB25) (peptide)
peptide: {FITC}-KEKRIKELELLLMSTENELKGQQAL
Kd (A627D EP300 KIX): 23 ± 6.2 µM | Kd (EP300 KIX domain): 3.8 ± 0.2 µM

B2: rhodamine-labeled MLL peptide (MLL25) (peptide)
peptide: SDDGNILPSDIMDFVLKNTPSMQAL
modifications: also: rhodamine label
Kd (A627D EP300 KIX): 80 ± 8.5 µM | Kd (EP300 KIX domain): 40 ± 14 µM

Source: paper PMC8849394 (Science Advances, 2022)
